ChEMBL document CHEMBL3132763, “Repurposing human Aurora kinase inhibitors as leads for anti-protozoan drug discovery” (Medchemcomm, 2014)

Tests used:
[1] = tested on: Plasmodium falciparum; assay: Antiprotozoal activity against chloroquine-resistant Plasmodium falciparum C2B assessed as growth inhibition after 72 hrs by SYBR Green dye-based fluorescence assay; type: functional, organism-based
[2] = tested on: Plasmodium falciparum; assay: Antiprotozoal activity against chloroquine-resistant Plasmodium falciparum W2 assessed as growth inhibition after 72 hrs by SYBR Green dye-based fluorescence assay; type: functional, organism-based; conditions: W2, 72 h
In short: (§1)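 Laboratory strains (D6, TM91C235, W2) in long-term culture, late-ring/early-trophozoite stage, seeded into pre-dosed 384-well plates at 0.3% parasitemia and 2% hematocrit. Twelve two-fold dilutions from DMSO, final 0.5–10000 ng/ml, in duplicate or quadruplicate. Incubated 72 h at 37°C under 5% CO2/5% O2/90% N2. Lysis buffer with SYBR Green I (final 10x) added, then 24 h dark at room temperature. Fluorescence read; IC50/IC90 from sigmoidal variable-slope fit. Chloroquine 2000 ng/ml batch control.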

[3] = tested on: Plasmodium falciparum; assay: Antiprotozoal activity against chloroquine/mefloquine/pyrimethamine-resistant Plasmodium falciparum C235 assessed as growth inhibition after 72 hrs by SYBR Green dye-based fluorescence assay; type: functional, organism-based; conditions: C235, 72 h; in short: as §1
[4] = Cytotoxicity against human HepG2 cells after 48 hrs by MTT assay; type: cell-based; conditions: read-out: TC50
In short: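 HepG2 cells in supplemented MEM, 9570 cells/well, plated overnight at 37°C. Twelve 1.6-fold dilutions in duplicate, 57–10,000 ng/ml, 48 h. MTT added for 1 h at room temperature in the dark; formazan dissolved in acidified isopropanol; absorbance read. IC50 by sigmoidal variable-slope nonlinear regression; mefloquine served as plate control.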

[5] = tested on: Plasmodium falciparum; assay: Antiprotozoal activity against Plasmodium falciparum D6 assessed as growth inhibition after 72 hrs by SYBR Green dye-based fluorescence assay; type: functional, organism-based; conditions: D6, 72 h; in short: as §1
[6] = tested on: Leishmania major; assay: Antiprotozoal activity against intracellular amastigote stage of Leishmania major infected in mouse […] cells assessed as growth inhibition after 96 hrs by luciferase reporter gene assay; type: functional, organism-based
In short: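 RAW 264.7 macrophages (10,000/well, DMEM/10% HIFBS, 24 h at 37°C) infected overnight with luciferase-expressing L. major promastigotes (100,000/well), then washed three times. Twelve two-fold dilutions in duplicate, final 0.5–10,000 ng/ml, 96 h at 37°C, 5% CO2. Luciferin added for 30 min; luminescence read. IC50 by sigmoidal variable-slope nonlinear regression.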

[7] = tested on: Leishmania major; assay: Antiprotozoal activity against promastigote stage of Leishmania major assessed as growth inhibition after 44 hrs by AlamarBlue staining-based fluorescence assay; type: functional, organism-based
[8] = tested on: Trypanosoma brucei; assay: Antiprotozoal activity against Trypanosoma brucei 427 assessed as growth inhibition after 48 hrs by PrestoBlue-based fluorescence assay; type: functional, organism-based; conditions: Trypanosoma brucei, 427, 48 h
In short: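 T. brucei brucei strain 427 at 5 × 10^3 cells/well in HMI-9 with compound; 37°C, 5% CO2, 48 h. PrestoBlue added for a further 4 h; fluorescence read at ex 530 / em 590 nm.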

[9] = Selectivity ratio of TC50 for human HepG2 cells to EC50 for Plasmodium falciparum D6; type: ADME, cell-based

## CC(=O)Nc1ccc2c(c1)/C(=C(/Nc1ccc(CN3CCCCC3)cc1)c1ccccc1)C(=O)N2
[1]
  EC50: 56 nM
[2]
  EC50: 88 nM
[3]
  EC50: 74 nM
[4]
  CC50 at 48 h: > 6000 nM
[5]
  EC50: 68 nM
[6]
  EC50: > 4000 nM
[7]
  EC50: 1520 nM
[8]
  EC50: 150 nM

## CCS(=O)(=O)Nc1ccc2c(c1)/C(=C/Nc1ccc(CN3CCCCC3)cc1)C(=O)N2
[1]
  EC50: 173 nM
[2]
  EC50: 273 nM
[3]
  EC50: 242 nM
[4]
  CC50 at 48 h: 5000 nM
[5]
  EC50: 241 nM
[6]
  EC50: > 4000 nM
[7]
  EC50: 2770 nM
[8]
  EC50: 1320 nM

## CCS(=O)(=O)Nc1ccc2c(c1)/C(=C(/Nc1ccc(CN3CCOCC3)cc1)c1ccccc1)C(=O)N2
[2]
  EC50: 77 nM
[3]
  EC50: 31 nM
[4]
  CC50 at 48 h: 1310 nM
[5]
  EC50: 54 nM
[6]
  EC50: 1680 nM
[7]
  EC50: 940 nM
[8]
  EC50: 100 nM

## CC/C(Nc1ccc(CN2CCCCC2)cc1)=C1/C(=O)Nc2ccc(NS(=O)(=O)CC)cc21
[1]
  EC50: 143 nM
[2]
  EC50: 347 nM
[3]
  EC50: 255 nM
[4]
  CC50 at 48 h: > 6000 nM
[5]
  EC50: 233 nM
[6]
  EC50: > 4000 nM
[7]
  EC50: 2800 nM
[8]
  EC50: 1790 nM

## O=C1Nc2ccccc2/C1=C(/Nc1ccc(CN2CCCCC2)cc1)c1ccccc1
[1]
  EC50: 160 nM
[2]
  EC50: 273 nM
[3]
  EC50: 227 nM
[4]
  CC50 at 48 h: > 6000 nM
[5]
  EC50: 230 nM
[6]
  EC50: > 4000 nM
[7]
  EC50: 770 nM
[8]
  EC50: 70 nM

## CC(=O)N1C(=O)/C(=C(\Nc2ccc(CN3CCCCC3)cc2)c2ccccc2)c2cc(N)ccc21
[1]
  EC50: 210 nM
[2]
  EC50: 241 nM
[3]
  EC50: 243 nM
[4]
  CC50 at 48 h: 1810 nM
[5]
  EC50: 218 nM
[6]
  EC50: > 4000 nM
[7]
  EC50: > 4000 nM
[8]
  EC50: 3250 nM

## CC(=O)N1C(=O)/C(=C(\Nc2ccc(CN3CCCCC3)cc2)c2ccccc2)c2cc([N+](=O)[O-])ccc21
[1]
  EC50: 249 nM
[2]
  EC50: 307 nM
[3]
  EC50: 271 nM
[4]
  CC50 at 48 h: > 6000 nM
[5]
  EC50: 275 nM
[6]
  EC50: 2040 nM
[7]
  EC50: 1080 nM
[8]
  EC50: 130 nM

## Cc1cc(Nc2cc(N3CCN(C)CC3)nc(Sc3ccc(NC(=O)C4CC4)cc3)n2)n[nH]1 [TOZASERTIB]
[4]
  CC50 at 48 h: 3300 nM
[5]
  EC50: 838 nM
[7]
  EC50: > 21000 nM
[8]
  EC50: 10000 nM

## CCS(=O)(=O)Nc1ccc2c(c1)/C(=C(/Nc1ccccc1)c1ccccc1)C(=O)N2
[1]
  EC50: 117 nM
[2]
  EC50: 143 nM
[3]
  EC50: 118 nM
[9]
  selectivity ratio: 50
[4]
  CC50 at 48 h: 4700 nM
[5]
  EC50: 109 nM
[6]
  EC50: > 4000 nM
[7]
  EC50: > 4000 nM
[8]
  EC50: 1440 nM

## CCS(=O)(=O)Nc1ccc2c(c1)/C(=C(/NC1CCN(C)CC1)c1ccccc1)C(=O)N2
[1]
  EC50: > 15000 nM
[2]
  EC50: > 15000 nM
[3]
  EC50: > 15000 nM
[4]
  CC50 at 48 h: > 10000 nM
[5]
  EC50: > 15000 nM
[6]
  EC50: > 4000 nM
[7]
  EC50: > 4000 nM
[8]
  EC50: > 50000 nM

## O=C1Nc2ccc(NS(=O)(=O)c3ccccc3)cc2/C1=C(/Nc1ccc(CN2CCCCC2)cc1)c1ccccc1
[1]
  EC50: 82 nM
[2]
  EC50: 144 nM
[3]
  EC50: 120 nM
[4]
  CC50 at 48 h: 3290 nM
[5]
  EC50: 107 nM
[6]
  EC50: 1910 nM
[7]
  EC50: 850 nM
[8]
  EC50: 10 nM

## CCS(=O)(=O)Nc1ccc2c(c1)/C(=C(/Nc1ccc(CN3CCCCC3)cc1)c1ccccc1)C(=O)N2 [HESPERADIN]
[1]
  EC50: 14 nM
[2]
  EC50: 21 nM
[3]
  EC50: 10 nM
[4]
  CC50 at 48 h: < 200 nM
[5]
  EC50: 10 nM
[6]
  EC50: 2370 nM
[7]
  EC50: 120 nM
[8]
  EC50: 60 nM

## CS(=O)(=O)Nc1ccc2c(c1)/C(=C(/Nc1ccc(CN3CCCCC3)cc1)c1ccccc1)C(=O)N2
[2]
  EC50: 86 nM
[3]
  EC50: 58 nM
[4]
  CC50 at 48 h: 200 nM
[5]
  EC50: 52 nM
[6]
  EC50: > 4000 nM
[7]
  EC50: 390 nM
[8]
  EC50: 20 nM

## CCS(=O)(=O)Nc1ccc2c(c1)/C(=C(/Nc1ccc(N3CCCCC3)cc1)c1ccccc1)C(=O)N2
[1]
  EC50: 735 nM
[2]
  EC50: 832 nM
[3]
  EC50: 647 nM
[4]
  CC50 at 48 h: > 6000 nM
[5]
  EC50: 595 nM
[6]
  EC50: > 4000 nM
[7]
  EC50: 620 nM
[8]
  EC50: 1530 nM

## Nc1ccc2c(c1)/C(=C(/Nc1ccc(CN3CCCCC3)cc1)c1ccccc1)C(=O)N2
[1]
  EC50: 175 nM
[2]
  EC50: 228 nM
[3]
  EC50: 176 nM
[4]
  CC50 at 48 h: > 6000 nM
[5]
  EC50: 199 nM
[6]
  EC50: > 4000 nM
[7]
  EC50: 790 nM
[8]
  EC50: 1160 nM

## CCS(=O)(=O)Nc1ccc2c(c1)/C(=C(/Nc1ccc(C)cc1)c1ccccc1)C(=O)N2
[1]
  EC50: 1570 nM
[2]
  EC50: 2490 nM
[3]
  EC50: 1640 nM
[4]
  CC50 at 48 h: 3100 nM
[5]
  EC50: 1610 nM
[6]
  EC50: > 4000 nM
[7]
  EC50: 2600 nM
[8]
  EC50: 370 nM

## CCS(=O)(=O)Nc1ccc2c(c1)/C(=C(\C)Nc1ccc(CN3CCCCC3)cc1)C(=O)N2
[1]
  EC50: 1060 nM
[2]
  EC50: 1260 nM
[3]
  EC50: 1190 nM
[4]
  CC50 at 48 h: > 6000 nM
[5]
  EC50: 1360 nM
[6]
  EC50: > 4000 nM
[7]
  EC50: > 4000 nM
[8]
  EC50: 3360 nM

## CCCC/C(Nc1ccc(CN2CCCCC2)cc1)=C1/C(=O)Nc2ccc(NS(=O)(=O)CC)cc21
[1]
  EC50: 148 nM
[2]
  EC50: 217 nM
[3]
  EC50: 170 nM
[4]
  CC50 at 48 h: > 6000 nM
[5]
  EC50: 167 nM
[6]
  EC50: > 4000 nM
[7]
  EC50: 2600 nM
[8]
  EC50: 1670 nM

## CO[C@@H](C(=O)N1Cc2n[nH]c(NC(=O)c3ccc(N4CCN(C)CC4)cc3)c2C1)c1ccccc1 [DANUSERTIB]
[4]
  CC50 at 48 h: 4000 nM
[5]
  EC50: 857 nM
[7]
  EC50: > 21000 nM
